Data as given in ChEMBL document CHEMBL4373711, “Development of 3,5-Dinitrophenyl-Containing 1,2,4-Triazoles and Their Trifluoromethyl Analogues as Highly Efficient Antitubercular Agents Inhibiting Decaprenylphosphoryl-β-d-ribofuranose 2'-Oxidase” (J Med Chem, 2019).
Converted amounts (≈) assume the structure as drawn. The source made the active and inactive calls. The rule behind the calls is not given here.

Assays:
[1] = tested on: Mycobacterium kansasii; test: Antimycobacterial activity against Mycobacterium kansasii CNCTC My 235/80 after 7 days; format: functional; details: CNCTC My 235/80, 168 h
Summary of the method: (§1)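 Microdilution in Šula's semisynthetic medium; compounds in DMSO at 32–0.03 µM. Inoculum from 1.0 McFarland suspension diluted 10-4. […] Isoniazid and rifampicin as reference drugs.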

[2] = tested on: Serratia marcescens; test: Antibacterial activity against Serratia marcescens at highest concentration measured after 24 to 48 hrs by alamar blue dye based broth microdilution assay; format: functional, organism-based
[3] = tested on: Candida tropicalis; test: Antifungal activity against Candida tropicalis ATCC 750 CCM 8264 at highest concentration measured after 24 to 48 hrs by alamar blue dye based broth microdilution assay; format: functional, organism-based
[4] = tested on: Candida parapsilosis; test: Antifungal activity against Candida parapsilosis ATCC 22019 CCM 8260 at highest concentration measured after 24 to 48 hrs by alamar blue dye based broth microdilution assay; format: functional, organism-based
[5] = tested on: Staphylococcus aureus; test: Antibacterial activity against Staphylococcus aureus subsp. aureus ATCC 29213 CCM 4223 at highest concentration measured after 24 to 48 hrs by alamar blue dye based broth microdilution assay; format: functional, organism-based
[6] = tested on: Pseudomonas aeruginosa; test: Antibacterial activity against Pseudomonas aeruginosa ATCC 27853 CCM 3955 at highest concentration measured after 24 to 48 hrs by alamar blue dye based broth microdilution assay; format: functional, organism-based
[7] = tested on: Mycobacterium tuberculosis; test: Antimycobacterial activity against Mycobacterium tuberculosis H37Rv CNCTC My 331/88 after 14 days; format: functional; details: H37Rv CNCTC My 331/88, 336 h
Summary of the method: (§2)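 M. tuberculosis strains (H37Rv and clinical MDR/XDR isolates) tested by microdilution in Šula's semisynthetic medium. Compounds were dissolved in DMSO and tested at 32 to 0.03 µM in twofold steps. Inoculum was a 1.0 McFarland suspension diluted 10-3. Plates were incubated at 37 °C and read at 14 and 21 days.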

[8] = tested on: Mycobacterium kansasii; test: Antimycobacterial activity against Mycobacterium kansasii CNCTC My 235/80 after 14 days; format: functional; details: CNCTC My 235/80, 336 h; summary of the method: as §1
[9] = tested on: Mycobacterium tuberculosis; test: Antimycobacterial activity against XDR Mycobacterium tuberculosis Praha 131 after 14 days; format: functional; details: Praha 131, 336 h; summary of the method: as §2
[10] = tested on: Staphylococcus epidermidis; test: Antibacterial activity against Staphylococcus epidermidis at highest concentration measured after 24 to 48 hrs by alamar blue dye based broth microdilution assay; format: functional, organism-based
[11] = tested on: Candida albicans; test: Antifungal activity against Candida albicans ATCC 24433 CCM 8320 at highest concentration measured after 24 to 48 hrs by alamar blue dye based broth microdilution assay; format: functional, organism-based
[12] = tested on: Trichophyton interdigitale; test: Antifungal activity against Trichophyton interdigitale ATCC 9533 CCM 8377 at highest concentration measured after 72 to 120 hrs by alamar blue dye based broth microdilution assay; format: functional
[13] = tested on: Staphylococcus aureus; test: Antibacterial activity against methicillin-resistant Staphylococcus aureus subsp. aureus ATCC 43300 CCM 4750 at highest concentration measured after 24 to 48 hrs by alamar blue dye based broth microdilution assay; format: functional, organism-based
[14] = tested on: Klebsiella pneumoniae; test: Antibacterial activity against Klebsiella pneumoniae at highest concentration measured after 24 to 48 hrs by alamar blue dye based broth microdilution assay; format: functional, organism-based
[15] = tested on: Escherichia coli; test: Antibacterial activity against Escherichia coli ATCC 25922 CCM 3954 at highest concentration measured after 24 to 48 hrs by alamar blue dye based broth microdilution assay; format: functional, organism-based
[16] = tested on: Mycobacterium kansasii; test: Antimycobacterial activity against Mycobacterium kansasii CNCTC My 235/80 after 21 days; format: functional; details: CNCTC My 235/80, 504 h; summary of the method: as §1
[17] = tested on: Mycobacterium tuberculosis; test: Antimycobacterial activity against XDR Mycobacterium tuberculosis Praha 131 after 21 days; format: functional; details: Praha 131, 504 h; summary of the method: as §2
[18] = tested on: Lichtheimia corymbifera; test: Antifungal activity against Lichtheimia corymbifera CCM 8077 at highest concentration measured after 24 to 48 hrs by alamar blue dye based broth microdilution assay; format: functional, organism-based
[19] = tested on: Mycobacterium tuberculosis; test: Antimycobacterial activity against Mycobacterium tuberculosis H37Rv CNCTC My 331/88 after 21 days; format: functional; details: H37Rv CNCTC My 331/88, 504 h; summary of the method: as §2
[20] = tested on: Mycobacterium avium; test: Antimycobacterial activity against Mycobacterium avium CNCTC My 330/88 after 14 days; format: functional; details: CNCTC My 330/88, 336 h
Summary of the method: (§3)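 M. avium was tested by microdilution in Šula's semisynthetic medium, with compounds dissolved in DMSO and serially diluted from 1000 down to 1. Inoculum was a 1.0 McFarland suspension diluted 10-5. Plates were incubated at 37 °C and read at 14 and 21 days. […] Isoniazid and rifampicin served as standards.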

[21] = biological target: T1, Decaprenylphosphoryl-beta-D-ribose oxidase (Mycobacterium tuberculosis (strain ATCC 25618 / H37Rv)) (UniProt P9WJF1); test: Inhibition of DprE1 in Mycobacterium tuberculosis H37Rv assessed as accumulation of trehalose dimycolates at 10 times MIC measured after 24 hrs in presence of [14C]-acetate by TLC-based autoradiography
T1 sequence (whole entry): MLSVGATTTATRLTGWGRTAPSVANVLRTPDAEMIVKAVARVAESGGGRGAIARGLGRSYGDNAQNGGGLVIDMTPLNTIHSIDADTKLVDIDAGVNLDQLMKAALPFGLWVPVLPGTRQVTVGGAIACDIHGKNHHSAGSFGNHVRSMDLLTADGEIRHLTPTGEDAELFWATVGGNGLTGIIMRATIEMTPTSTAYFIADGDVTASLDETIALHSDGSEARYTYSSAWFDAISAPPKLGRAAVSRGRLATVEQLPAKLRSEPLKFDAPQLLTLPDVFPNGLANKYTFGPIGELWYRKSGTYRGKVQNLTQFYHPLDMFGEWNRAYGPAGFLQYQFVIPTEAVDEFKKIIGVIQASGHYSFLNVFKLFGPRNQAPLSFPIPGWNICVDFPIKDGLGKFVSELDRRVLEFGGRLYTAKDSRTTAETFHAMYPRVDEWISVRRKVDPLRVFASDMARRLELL
Summary of the method: (§4)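 M. tuberculosis H37Rv cultures were exposed to compound at final 10× or 100× MIC, or to DMSO, together with [14C]-acetate at 1 µCi/ml final. After 24 h, lipids were extracted in CHCl3/CH3OH (2:1) for 2 h at 65 °C and given two Folch washes. Extracts were run on TLC in CHCl3/CH3OH/H2O (20:4:0.5), then autoradiographed for 7 days at -80 °C.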

[22] = biological target: T1, Decaprenylphosphoryl-beta-D-ribose oxidase (Mycobacterium tuberculosis (strain ATCC 25618 / H37Rv)); test: Inhibition of DprE1 in Mycobacterium tuberculosis H37Rv assessed as accumulation of trehalose monomycolates at 10 times MIC measured after 24 hrs in presence of [14C]-acetate by TLC-based autoradiography; summary of the method: as §4
[23] = tested on: Pichia kudriavzevii; test: Antifungal activity against Candida krusei ATCC 6258 CCM8271 at highest concentration measured after 24 to 48 hrs by alamar blue dye based broth microdilution assay; format: functional, organism-based
[24] = tested on: Aspergillus flavus; test: Antifungal activity against Aspergillus flavus CCM 8363 at highest concentration measured after 24 to 48 hrs by alamar blue dye based broth microdilution assay; format: functional, organism-based
[25] = tested on: Mycobacterium avium; test: Antimycobacterial activity against Mycobacterium avium CNCTC My 330/88 after 21 days; format: functional; details: CNCTC My 330/88, 504 h; summary of the method: as §3

| SMILES | MIC99 [1] [µM] | Activity [2] | Activity [3] | Activity [4] | Activity [5] | Activity [6] | MIC99 [7] [µM] | MIC99 [8] [µM] | MIC99 [9] [µM] | Activity [10] | Activity [11] | Activity [12] | Activity [13] | Activity [14] | Activity [15] | MIC99 [16] [µM] | MIC99 [17] [µM] | Activity [18] | MIC99 [19] [µM] | MIC99 [20] [µM] | further results |
| --- | --- | --- | --- | --- | --- | --- | --- | --- | --- | --- | --- | --- | --- | --- | --- | --- | --- | --- | --- | --- | --- |
| O=[N+]([O-])c1cc(-c2nnc(SCc3ccccc3)n2Cc2ccccc2)cc(C(F)(F)F)c1 | 0.03 (≈ 0.0141 µg/mL) | inactive | inactive | inactive | inactive | inactive | 0.03 (≈ 0.0141 µg/mL) | 0.03 (≈ 0.0141 µg/mL) | 0.06 (≈ 0.0282 µg/mL) | inactive | inactive | inactive | inactive | inactive | inactive | 0.03 (≈ 0.0141 µg/mL) | 0.06 (≈ 0.0282 µg/mL) | inactive | 0.03 (≈ 0.0141 µg/mL) | 250 (≈ 118 µg/mL) | inhibition [21]: Active; inhibition [22]: Active; Activity [23]: inactive; Activity [24]: inactive; MIC99 [25]: 250 µM (≈ 118 µg/mL) |
| CCCCCCn1c(SCc2cc([N+](=O)[O-])cc([N+](=O)[O-])c2)nnc1-c1ccccc1 | 1 (≈ 0.442 µg/mL) | inactive | inactive | inactive | inactive | inactive | 1 (≈ 0.442 µg/mL) | 1 (≈ 0.442 µg/mL) | 2 (≈ 0.883 µg/mL) | inactive | inactive | inactive | inactive | inactive | inactive | 2 (≈ 0.883 µg/mL) | 4 (≈ 1.77 µg/mL) | inactive | 2 (≈ 0.883 µg/mL) | 250 (≈ 110 µg/mL) | inhibition [21]: inactive; inhibition [22]: inactive; Activity [23]: inactive; Activity [24]: inactive; MIC99 [25]: 250 µM (≈ 110 µg/mL) |
| O=[N+]([O-])c1cc(-c2nnc(SCc3ccccc3)n2Cc2ccccc2)cc([N+](=O)[O-])c1 | 0.03 (≈ 0.0134 µg/mL) | inactive | inactive | inactive | inactive | inactive | 0.03 (≈ 0.0134 µg/mL) | 0.03 (≈ 0.0134 µg/mL) | 0.03 (≈ 0.0134 µg/mL) | inactive | inactive | inactive | inactive | inactive | inactive | 0.03 (≈ 0.0134 µg/mL) | 0.03 (≈ 0.0134 µg/mL) | inactive | 0.03 (≈ 0.0134 µg/mL) | 125 (≈ 55.9 µg/mL) | inhibition [21]: inactive; inhibition [22]: inactive; Activity [23]: inactive; Activity [24]: inactive; MIC99 [25]: 125 µM (≈ 55.9 µg/mL) |
| COc1ccc(CSc2nnc(-c3cc([N+](=O)[O-])cc(C(F)(F)F)c3)n2Cc2ccccc2)cc1 | 0.5 (≈ 0.25 µg/mL) | inactive | inactive | inactive | inactive | inactive | 0.5 (≈ 0.25 µg/mL) | 0.5 (≈ 0.25 µg/mL) | 0.5 (≈ 0.25 µg/mL) | inactive | inactive | inactive | inactive | inactive | inactive | 0.5 (≈ 0.25 µg/mL) | 1 (≈ 0.501 µg/mL) | inactive | 0.5 (≈ 0.25 µg/mL) | 250 (≈ 125 µg/mL) | inhibition [21]: Active; inhibition [22]: Active; Activity [23]: inactive; Activity [24]: inactive; MIC99 [25]: 250 µM (≈ 125 µg/mL) |
| COc1ccc(Cn2c(SCc3cc([N+](=O)[O-])cc([N+](=O)[O-])c3)nnc2-c2ccccc2)cc1 | 1 (≈ 0.478 µg/mL) | inactive | inactive | inactive | inactive | inactive | 1 (≈ 0.478 µg/mL) | 2 (≈ 0.955 µg/mL) | 2 (≈ 0.955 µg/mL) | inactive | inactive | inactive | inactive | inactive | inactive | 2 (≈ 0.955 µg/mL) | 4 (≈ 1.91 µg/mL) | inactive | 2 (≈ 0.955 µg/mL) | 250 (≈ 119 µg/mL) | inhibition [21]: inactive; inhibition [22]: inactive; Activity [23]: inactive; Activity [24]: inactive; MIC99 [25]: 250 µM (≈ 119 µg/mL) |
| COc1ccc(CSc2nnc(-c3cc([N+](=O)[O-])cc([N+](=O)[O-])c3)n2Cc2ccccc2)cc1 | 0.03 (≈ 0.0143 µg/mL) | inactive | inactive | inactive | inactive | inactive | 0.03 (≈ 0.0143 µg/mL) | 0.03 (≈ 0.0143 µg/mL) | 0.03 (≈ 0.0143 µg/mL) | inactive | inactive | inactive | inactive | inactive | inactive | 0.03 (≈ 0.0143 µg/mL) | 0.03 (≈ 0.0143 µg/mL) | inactive | 0.03 (≈ 0.0143 µg/mL) | 62 (≈ 29.6 µg/mL) | inhibition [21]: inactive; inhibition [22]: inactive; Activity [23]: inactive; Activity [24]: inactive; MIC99 [25]: 62 µM (≈ 29.6 µg/mL) |
